Results taken from ChEMBL document CHEMBL1146502, “Dimeric flavonol glycoside and galloylated C-glucosylchromones from Kunzea ambigua” (J Nat Prod, 2004).

Key:
Assay type in all cases: cell-based
Raji [1] = assay: Inhibition of TPA-induced EBV-early antigen activation in human Raji cells assessed as EA activation at 100 molar ratio after 48 hrs relative to TPA; conditions: human gammaherpesvirus 4
Summary of the method: (§1)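 Raji cells (EBV genome-carrying, virus nonproducer) were grown in RPMI-1640 with 10% FBS. Cells at 1 × 10⁶/mL were held 48 h at 37 °C with 4 mM n-butyric acid, TPA 20 ng (32 pmol)/mL, and test compound in DMSO, dosed as a mol ratio to TPA. EA-positive cells in smears were scored by indirect immunofluorescence, with ≥500 cells counted, in triplicate. Results are given relative to the butyrate+TPA control (100%).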

[2] = Cytotoxicity against human Raji cells assessed as cell viability at 500 molar ratio; conditions: read-out: Activity
Raji [3] = assay: Inhibition of TPA-induced EBV-early antigen activation in human Raji cells assessed as EA activation at 10 molar ratio after 48 hrs relative to TPA; conditions: human gammaherpesvirus 4; summary of the method: as §1
Raji [4] = assay: Inhibition of TPA-induced EBV-early antigen activation in human Raji cells assessed as EA activation at 500 molar ratio after 48 hrs relative to TPA; conditions: human gammaherpesvirus 4; summary of the method: as §1
Raji [5] = assay: Inhibition of TPA-induced EBV-early antigen activation in human Raji cells assessed as EA activation at 1000 molar ratio after 48 hrs relative to TPA; conditions: human gammaherpesvirus 4; summary of the method: as §1
[6] = Cytotoxicity against human Raji cells assessed as cell viability at 1000 molar ratio; conditions: read-out: Activity
[7] = Cytotoxicity against human Raji cells assessed as cell viability at 100 molar ratio; conditions: read-out: Activity
[8] = Cytotoxicity against human Raji cells assessed as cell viability at 10 molar ratio; conditions: read-out: Activity

Structure (SMILES)	EBV-EA activation relative to control (%) (Raji [1])	viability at 500 molar ratio [2] [%]	EBV-EA activation relative to control (%) (Raji [3])	EBV-EA activation relative to control (%) (Raji [4])	EBV-EA activation relative to control (%) (Raji [5])	viability at 1000 molar ratio [6] [%]	viability at 100 molar ratio [7] [%]	viability at 10 molar ratio [8] [%]
O=C(O[C@@H]1Cc2c(O)cc(O)cc2O[C@@H]1c1cc(O)c(O)c(O)c1)c1cc(O)c(O)c(O)c1 [EPIGALOCATECHIN GALLATE]	68.1	80	87.7	34.9	6.4	70	80	80
Cc1c(O)c(Cc2c(O)cc3oc(-c4ccc(O)c(O)c4)c(O[C@@H]4O[C@@H](C)[C@H](O)[C@@H](O)[C@H]4O)c(=O)c3c2O)c2oc(-c3ccc(O)c(O)c3)c(O[C@@H]3O[C@@H](C)[C@H](O)[C@@H](O)[C@H]3O)c(=O)c2c1O [KUNZEAGIN A]	66.1	80	90.5	32.5	4.3	70	80	80
CC(C)c1cc(=O)c2c(O)cc(O)c([C@@H]3O[C@H](CO)[C@@H](O)[C@H](O)[C@H]3OC(=O)c3cc(O)c(O)c(O)c3)c2o1	74.7	80	100	31.6	11.5	70	80	80
CC(C)c1cc(=O)c2c(O)c([C@@H]3O[C@H](CO)[C@@H](O)[C@H](O)[C@H]3O)c(O)cc2o1	65	80	91	23.7	4.6	70	80	80
CC(C)c1cc(=O)c2c(O)cc(O)c([C@@H]3O[C@H](CO)[C@@H](O)[C@H](O)[C@H]3O)c2o1	72.5	80	100	29.6	9.1	70	80	80
CC(C)c1cc(=O)c2c(O)c([C@@H]3O[C@H](CO)[C@@H](O)[C@H](O)[C@H]3OC(=O)c3cc(O)c(O)c(O)c3)c(O)cc2o1	70.4	80	94.8	26.8	5.9	70	80	80
